High-throughput results (PubChem)
Shown are actives, neighbours in structure and some others; about 4.2% of the full set was active somewhere.
ANO1 activ = TMEM16A chloride channel activators or potentiators, primary screen, cell-based, HTS; Anoctamin-1 (Mus musculus), Q8BHY3; HEK293 TMEM16A/YFP-H148Q/I152L, iodide quench fluorescence; stronger effect = lower value; actives 0.3% (n = 340,000); B-score at 10 µM;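 active = fluorescence-ratio B-score plate-corrected deviation score at least 3 library SD below zero, with starting fluorescence score within 5 deviations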;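 also: channel opened by trigger with iodide after compound preincubation; score built on the fluorescence ratio of max minus min over baseline; more negative score means more quench and so TMEM16A activation or potentiation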
Target sequence (Q8BHY3 whole entry, looked up): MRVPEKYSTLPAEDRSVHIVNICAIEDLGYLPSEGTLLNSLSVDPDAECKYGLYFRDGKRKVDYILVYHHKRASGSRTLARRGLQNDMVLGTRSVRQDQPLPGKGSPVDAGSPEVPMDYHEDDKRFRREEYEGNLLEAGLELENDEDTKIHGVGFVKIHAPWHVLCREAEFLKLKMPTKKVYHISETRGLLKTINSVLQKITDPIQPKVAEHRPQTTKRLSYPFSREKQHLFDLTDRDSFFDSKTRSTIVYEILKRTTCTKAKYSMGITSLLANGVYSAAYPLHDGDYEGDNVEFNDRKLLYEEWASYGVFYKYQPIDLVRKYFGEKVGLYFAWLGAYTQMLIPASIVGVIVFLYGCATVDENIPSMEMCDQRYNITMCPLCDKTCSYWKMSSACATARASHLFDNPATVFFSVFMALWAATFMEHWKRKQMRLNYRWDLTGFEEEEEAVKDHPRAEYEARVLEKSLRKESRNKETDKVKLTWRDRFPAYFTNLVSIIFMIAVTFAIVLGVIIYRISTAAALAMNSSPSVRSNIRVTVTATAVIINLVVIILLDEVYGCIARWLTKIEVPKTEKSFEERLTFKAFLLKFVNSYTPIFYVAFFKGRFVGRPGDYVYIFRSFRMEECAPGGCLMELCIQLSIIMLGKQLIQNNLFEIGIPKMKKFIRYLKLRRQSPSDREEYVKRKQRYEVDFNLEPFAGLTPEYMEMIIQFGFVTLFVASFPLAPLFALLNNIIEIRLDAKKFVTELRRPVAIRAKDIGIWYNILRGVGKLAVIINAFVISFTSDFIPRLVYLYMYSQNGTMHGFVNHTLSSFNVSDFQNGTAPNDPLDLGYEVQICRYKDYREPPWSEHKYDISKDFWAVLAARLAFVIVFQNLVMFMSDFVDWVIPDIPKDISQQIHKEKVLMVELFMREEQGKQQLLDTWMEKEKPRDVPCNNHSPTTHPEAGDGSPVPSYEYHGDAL
CHOP inhibitor = inhibitors of CHOP promoter induction, primary screen, cell-based, unfolded protein response, luciferase reporter. AID 2732, 2010. CHO-K1 CHOP-promoter luciferase, tunicamycin-induced, 15-18 h. actives 3.8% (n = 220,000). inhibition, % at 10 µM;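 active = compounds that reduced the stress-induced luciferase reporter signal by more than about 70% of percent inhibition, limit read from the data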;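 also: 0% = tunicamycin plus vehicle and 100% = wells without tunicamycin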
Hep lipid drop = inhibitors of hepatocyte lipid droplet formation, primary screen, imaging, high-throughput imaging, BODIPY stain; AID 1656, 2009; actives 0.4% (n = 240,000); inhibition, % at 6.5 µM; AML12 mouse hepatocytes, oleate lipid droplets;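 active = lipid droplet intensity inhibited by at least 50%, with more than 500 cells counted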
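Material – mouse AML12 hepatocyte cell line, fixed after treatment · Compound dosing – one dose, 6.5 µM compound · Times – compound with oleate, overnight · Measured by – Image-based BODIPY and DAPI two-channel analysis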
ANO1 block = TMEM16A chloride channel inhibitors, primary screen, cell-based, HTS | Anoctamin-1 (Mus musculus), Q8BHY3 | actives 1.2% (n = 310,000) | normalized B-score (activity score, 25-100; higher = stronger inhibition) at 10 µM | HEK293 TMEM16A/YFP iodide influx fluorescence, ionomycin;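 active = ratio plate-corrected score three or more library SD toward inhibition, starting fluorescence score within five deviations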;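 also: score derived from kinetic fluorescence span divided by baseline fluorescence per well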
UPR CHOP act = activators of apoptotic CHOP UPR arm, primary screen, cell-based, CHO-CHOP luciferase reporter, luminescence, uHTS. activation, % at 10 µM. UPR activation; percent of tunicamycin response over DMSO baseline. actives 0.34% (n = 330,000);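 active = at 10 µM dose, activation of 40% or more, normalized to positive control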;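 also: 100% = tunicamycin at 10 µg/mL and 0% = DMSO alone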
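measured by = luciferase luminescence | assay system = CHO-CHOP cells, stable luciferase reporter of PERK-eIF2a-CHOP signalling | amount = 500 reporter cells seeded per well | timing = 6 h compound exposure at 37 °C after overnight seeding | controls = positive tunicamycin 10 µg/mL, negative DMSO alone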
UPR XBP1 act = activators of adaptive XBP1 UPR arm, primary screen, cell-based, CHO-XBP1 luciferase reporter, luminescence, uHTS; IRE1-XBP1 UPR activation; percent of tunicamycin response, DMSO as zero; activation, % at 20 µM; actives 0.33% (n = 330,000); AID 463104, 2010;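 active = versus positive control, 20 µM dose yields 30% or more activation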;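 also: 100% = tunicamycin at 10 µg/mL and 0% = DMSO only wells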
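Material: CHO-XBP1 cells stably carrying IRE1-XBP1-driven luciferase reporter | Medium: F12 with 10% serum | Compound dosing: 20 µM single concentration, DMSO 1% | Incubation: Overnight seeding at 37 °C, 6 h compound treatment at 37 °C | Detection: Steady-Glo luminescence read | Read-out basis: % activation of reporter signal versus tunicamycin and DMSO controls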
* marks the source's active call; other numbers are inactive results.

For Cc1ccc(NC(=O)CSc2nnc(-c3ccccc3Br)o2)cc1C the results were ANO1 activ inactive, CHOP inhibitor 67.7, ANO1 block inactive, UPR CHOP act -0.6 and UPR XBP1 act -1.7.
For CS(=O)(=O)N(CC(=O)NCCSCc1ccccc1Cl)c1ccc(F)cc1 the results were ANO1 activ inactive, Hep lipid drop 0.8, ANO1 block inactive, UPR CHOP act 1.4 and UPR XBP1 act 0.6.
`Cc1c(-c2ccccc2)[n+](=O)c(-c2ccc(Cl)cc2)c(C)n1[O-]` gave ANO1 activ inactive, CHOP inhibitor 12.2, Hep lipid drop -9.8, ANO1 block inactive, UPR CHOP act 0.7 and UPR XBP1 act -2.7.
Screening O=C1c2ccccc2S(=O)(=O)c2cc(C(=O)N(c3ccccn3)c3ccccn3)ccc21 returned ANO1 activ -7.52*, CHOP inhibitor 10.6, Hep lipid drop -6.1, ANO1 block inactive, UPR CHOP act -0.9 and UPR XBP1 act 2.6.
`CCC(c1nnnn1CCc1ccccc1)N(Cc1ccco1)Cc1cc2c(C)ccc(C)c2[nH]c1=O` (centres undefined) gave ANO1 activ inactive, CHOP inhibitor 90.2*, ANO1 block inactive, UPR CHOP act -0.3 and UPR XBP1 act -3.3.
For C#CCN1C=C(C(=O)OCC)C(C)N(Cc2ccccc2I)S1(=O)=O (centres undefined) the results were ANO1 activ -4.98*, UPR CHOP act 3.1 and UPR XBP1 act 7.6.
For Cc1cc2c(cc1S(=O)(=O)NCc1ccccc1)n(C)c(=O)c(=O)n2C the results were ANO1 activ inactive, Hep lipid drop -2.0, ANO1 block inactive, UPR CHOP act -1.5 and UPR XBP1 act -1.1.
S=C(Nc1cccc(Cl)c1)Nc1ccccc1Oc1ccccc1 was read as ANO1 activ inactive, CHOP inhibitor 73.6*, ANO1 block 100*, UPR CHOP act -5.1 and UPR XBP1 act -0.7.
Screening O=C(Cn1c(=O)oc2cc(S(=O)(=O)N3CCCCC3)ccc21)N1CCc2ccccc21 returned ANO1 activ inactive, CHOP inhibitor 67.8, ANO1 block inactive, UPR CHOP act 21.9 and UPR XBP1 act 35.4*.
Screening CCn1c(=O)[nH]c2cc(C(=O)Nc3cc(C)cc(C)c3)ccc2c1=O returned ANO1 activ inactive, CHOP inhibitor 88.7*, Hep lipid drop 4.5, ANO1 block inactive, UPR CHOP act 0.6 and UPR XBP1 act 1.9.
`Cc1ccc(NC(=O)CSc2nnc(C3CC3)n2C)cc1S(=O)(=O)N1CCCCC1` gave ANO1 activ inactive, UPR CHOP act -1.6 and UPR XBP1 act -1.4.
COc1ccc(-c2cnc(N)nc2-c2ccc(OC)cc2O)cc1 was read as ANO1 activ -16.7*, CHOP inhibitor 63.7, ANO1 block inactive, UPR CHOP act -0.6 and UPR XBP1 act -3.4.
For O=c1c(-c2ccccc2)c1-c1ccccc1 the results were CHOP inhibitor -8.0, Hep lipid drop 2.6, UPR CHOP act 57.7* and UPR XBP1 act -4.6.
COc1ccccc1CNC(=O)C1CCC(CNS(=O)(=O)c2ccc(F)cc2)CC1 (centres undefined) was read as ANO1 activ inactive, Hep lipid drop 0.9, ANO1 block inactive, UPR CHOP act 0.5 and UPR XBP1 act -4.2.
Screening COc1ccc(C(=O)Oc2cccnc2)cc1OC returned ANO1 activ inactive, CHOP inhibitor 20.8, Hep lipid drop 10.2, ANO1 block inactive, UPR CHOP act 0.1 and UPR XBP1 act 2.5.
For COc1ccc(N=Cc2[nH]c3ccccc3c2O)cc1 the results were ANO1 activ -7.59*, CHOP inhibitor 11.3, Hep lipid drop -1.0, ANO1 block inactive, UPR CHOP act 4.2 and UPR XBP1 act 2.9.
`O=C(CCc1nc2ccccc2c(=O)[nH]1)NNC(=O)c1ccc(F)cc1` gave ANO1 activ inactive, UPR CHOP act -0.7 and UPR XBP1 act -1.3.
CC1CCCCC1NC(=S)Nc1ccc(SC(F)F)cc1 (centres undefined) was read as ANO1 activ inactive, CHOP inhibitor -12.5, Hep lipid drop 3.4, ANO1 block inactive, UPR CHOP act 3.9 and UPR XBP1 act 0.3.
Screening CCOc1ccc(S(=O)(=O)n2cc(-c3ccc(F)cc3)c(N)n2)cc1 returned ANO1 activ inactive, CHOP inhibitor 95.3*, Hep lipid drop -13.4, ANO1 block inactive, UPR CHOP act 1.9 and UPR XBP1 act -0.3.
For COc1ccc(C(=O)NNC(=O)c2ccc(C(C)(C)C)cc2)cc1 the results were ANO1 activ inactive, CHOP inhibitor 84.0*, Hep lipid drop -1.6, ANO1 block inactive, UPR CHOP act -2.3 and UPR XBP1 act -0.5.
`COc1cccc(Oc2cnc(N)nc2-c2ccc(OC)cc2O)c1` gave ANO1 activ inactive, Hep lipid drop 20.6, ANO1 block inactive, UPR CHOP act -0.2 and UPR XBP1 act 4.1.
Screening Cc1cccc(NC(=O)CC2SC(=NC3CCCCC3)NC2=O)c1 (centres undefined) returned ANO1 activ inactive, CHOP inhibitor 74.0*, Hep lipid drop -7.9, ANO1 block inactive, UPR CHOP act 2.4 and UPR XBP1 act -4.6.
Screening Cc1cc(C)nc(Nc2n[nH]c(-c3ccc(C(C)(C)C)cc3)n2)n1 returned ANO1 activ inactive, CHOP inhibitor 77.1*, Hep lipid drop 1.4, ANO1 block inactive, UPR CHOP act 7.1 and UPR XBP1 act 3.2.
Screening COc1cc(OC)c2ccc(=O)oc2c1C(CCN1CCCC(C)C1)c1ccc(N(C)C)cc1 (centres undefined) returned ANO1 activ inactive, CHOP inhibitor 19.6, Hep lipid drop -21.2, ANO1 block inactive, UPR CHOP act 4.1 and UPR XBP1 act -1.0.
For CCCCc1nc(N2CCOCC2)c(C#N)c2c1CCCC2 the results were ANO1 activ inactive, CHOP inhibitor 62.1, ANO1 block inactive, UPR CHOP act 2.5 and UPR XBP1 act -2.2.
`Cn1c(=O)c([N+](=O)[O-])c(N2CCSCC2)c2ccccc21` gave ANO1 activ inactive, CHOP inhibitor 5.8, Hep lipid drop 24.0, ANO1 block inactive, UPR CHOP act -0.1 and UPR XBP1 act -1.1.
